The values below come from ChEMBL document CHEMBL1136109, “Polymer-assisted solution-phase (PASP) parallel synthesis of an alpha-ketothiazole library as tissue factor VIIa inhibitors” (Bioorg Med Chem Lett, 2003).

One test deals with Prothrombin (Homo sapiens, UniProt P00734). In words: Inhibitory activity against thrombin (IIa). In short, it runs like this:
(§1)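 Chromogenic enzyme assays: factor Xa, thrombin (IIa), or tissue factor/VIIa complex, each with its own specific chromogenic substrate. Activity was followed as the rise in absorbance at 405 nm from released p-nitroaniline as substrate was cleaved. Inhibition was taken as the reduced change in absorbance and expressed as IC50.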

Another test addresses T1, Coagulation factor VII (Homo sapiens, UniProt P08709).
T1 sequence (P08709 whole entry): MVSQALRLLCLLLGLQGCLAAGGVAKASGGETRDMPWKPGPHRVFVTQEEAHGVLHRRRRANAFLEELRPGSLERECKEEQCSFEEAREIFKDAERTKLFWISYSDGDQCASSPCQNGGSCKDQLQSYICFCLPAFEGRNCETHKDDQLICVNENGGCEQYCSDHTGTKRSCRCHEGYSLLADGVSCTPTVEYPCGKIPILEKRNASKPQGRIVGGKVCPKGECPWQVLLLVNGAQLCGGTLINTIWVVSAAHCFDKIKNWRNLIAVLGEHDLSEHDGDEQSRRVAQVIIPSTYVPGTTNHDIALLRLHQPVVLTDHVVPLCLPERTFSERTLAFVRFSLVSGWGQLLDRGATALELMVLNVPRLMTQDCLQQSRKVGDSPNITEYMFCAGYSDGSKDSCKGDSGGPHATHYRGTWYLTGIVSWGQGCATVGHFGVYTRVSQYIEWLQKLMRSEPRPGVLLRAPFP
In words: Inhibition of tissue coagulation factor VII. The gist of the method: as §1

In test [1] the target is Thrombin and coagulation factor VII (Homo sapiens) (UniProt P00734+P08709). Nature of the test: Selectivity ratio for tissue factor VIIa and thrombin (IIa). Type of test: protein assay.
Another test concerns the target Coagulation factor X (Homo sapiens, UniProt P00742). In words: Inhibition of coagulation factor X. The gist of the method: as §1

Bounds are passed on as bounds.

Sequence of Coagulation factor X (P00742 41-179 limits assumed): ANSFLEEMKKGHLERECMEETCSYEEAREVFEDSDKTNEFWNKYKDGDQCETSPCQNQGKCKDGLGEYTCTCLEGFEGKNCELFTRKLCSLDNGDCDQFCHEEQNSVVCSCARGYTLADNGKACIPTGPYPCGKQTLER
Sequence of Coagulation factor X (P00742 235-488 limits assumed): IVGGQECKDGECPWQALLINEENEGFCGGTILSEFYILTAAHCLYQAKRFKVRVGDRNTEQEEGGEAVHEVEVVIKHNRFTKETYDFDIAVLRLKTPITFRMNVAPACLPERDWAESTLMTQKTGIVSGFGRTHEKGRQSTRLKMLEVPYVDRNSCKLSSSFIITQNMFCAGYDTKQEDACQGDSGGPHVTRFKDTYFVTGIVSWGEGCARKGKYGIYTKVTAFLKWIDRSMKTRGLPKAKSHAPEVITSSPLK

On to `N#CC[C@H](NC(=O)[C@@H](Cc1ccccc1)NS(=O)(=O)Cc1ccccc1)C(=O)N[C@@H](CCCNC(=N)N)C(=O)c1nccs1`, for which the figures for the IC50 on Prothrombin, against Coagulation factor VII and at Coagulation factor X were 100000 nM, 1450 nM and 2400 nM, respectively. The Ratio in test [1] turned out to be 69.
For `N=C(N)NCCC[C@H](NC(=O)[C@H](CC(N)=O)NC(=O)[C@@H](Cc1ccccc1)NS(=O)(=O)Cc1ccccc1)C(=O)c1nccs1`, the Ratio in test [1] stood at 58.
Consider `N=C(N)NCCC[C@H](NC(=O)[C@H](Cc1ccccc1F)NC(=O)[C@@H](Cc1ccccc1)NS(=O)(=O)Cc1ccccc1)C(=O)c1nccs1`, for which the half-maximal inhibitory concentration (IC50) (commonly the point on the concentration scale where inhibition reaches its midpoint) at Prothrombin is above 30000 nM; against Coagulation factor VII, 90 nM; against Coagulation factor X, 210 nM. In test [1], the Ratio is above 333.
On the same counts, the results for `N=C(N)NCCC[C@H](NC(=O)[C@H](Cc1cccc(F)c1)NC(=O)[C@@H](Cc1ccccc1)NS(=O)(=O)Cc1ccccc1)C(=O)c1nccs1` are 15000 nM, 200 nM, 250 nM and 75.
`N=C(N)NCCC[C@H](NC(=O)[C@H](Cc1cccnc1)NC(=O)[C@@H](Cc1ccccc1)NS(=O)(=O)Cc1ccccc1)C(=O)c1nccs1`: the Ratio in test [1] is 500.
As to `Cc1ccccc1C[C@H](NC(=O)[C@@H](Cc1ccccc1)NS(=O)(=O)Cc1ccccc1)C(=O)N[C@@H](CCCNC(=N)N)C(=O)c1nccs1`, the figures for the IC50 against Prothrombin, on Coagulation factor VII and against Coagulation factor X were 21700 nM, 240 nM and 330 nM, respectively.
Regarding `N=C(N)NCCC[C@H](NC(=O)[C@H](Cc1ccc(F)c(F)c1)NC(=O)[C@@H](Cc1ccccc1)NS(=O)(=O)Cc1ccccc1)C(=O)c1nccs1`, the IC50 against Prothrombin came to 11200 nM; against Coagulation factor VII, 160 nM; against Coagulation factor X, 210 nM. In test [1], the Ratio is 70.
Turning to `Cc1ccccc1C[C@H](NC(=O)[C@@H](Cc1ccccc1)NS(=O)(=O)Cc1ccccc1)C(=O)N[C@@H](CCCN=C(N)N)C(=O)c1nccs1`, the Ratio in test [1] was 90.
As to `N=C(N)NCCC[C@H](NC(=O)[C@H](Cc1cccc(C(F)(F)F)c1)NC(=O)[C@@H](Cc1ccccc1)NS(=O)(=O)Cc1ccccc1)C(=O)c1nccs1`, the IC50 came out at 84900 nM against Prothrombin, 800 nM against Coagulation factor VII and 1000 nM at Coagulation factor X. Also, in test [1], the Ratio is 106.
On to `Cc1cccc(C[C@H](NC(=O)[C@@H](Cc2ccccc2)NS(=O)(=O)Cc2ccccc2)C(=O)N[C@@H](CCCN=C(N)N)C(=O)c2nccs2)c1`, for which the Ratio in test [1] amounted to 71.
`NC(N)=NCCC[C@H](NC(=O)[C@H](Cc1cccnc1)NC(=O)[C@@H](Cc1ccccc1)NS(=O)(=O)Cc1ccccc1)C(=O)c1nccs1`: the half-inhibitory concentration (IC50) came to 100000 nM on Prothrombin, 200 nM at Coagulation factor VII and 290 nM on Coagulation factor X.
Regarding `N=C(N)NCCC[C@H](NC(=O)[C@H](Cc1ccccc1)NC(=O)[C@@H](Cc1ccccc1)NS(=O)(=O)Cc1ccccc1)C(=O)c1nccs1`, the half-maximal inhibitory concentration (IC50) was found to be 4000 nM at Prothrombin, 42 nM against Coagulation factor VII and 27 nM against Coagulation factor X. Besides, the Ratio in test [1] was 95.
On the same counts, the results for `N=C(N)NCCC[C@H](NC(=O)[C@H](Cc1cccc(Cl)c1)NC(=O)[C@@H](Cc1ccccc1)NS(=O)(=O)Cc1ccccc1)C(=O)c1nccs1` are 14600 nM, 230 nM, 270 nM and 63.
In the case of `Cc1cccc(C[C@H](NC(=O)[C@@H](Cc2ccccc2)NS(=O)(=O)Cc2ccccc2)C(=O)N[C@@H](CCCNC(=N)N)C(=O)c2nccs2)c1`, the IC50 against Prothrombin was 12000 nM; against Coagulation factor VII, 170 nM; against Coagulation factor X, 160 nM.
Taken in the same sequence, the figures for `NC(=O)C[C@H](NC(=O)[C@@H](Cc1ccccc1)NS(=O)(=O)Cc1ccccc1)C(=O)N[C@@H](CCCN=C(N)N)C(=O)c1nccs1` were 60000 nM, 1030 nM and 2100 nM.
Regarding `N#Cc1ccc(C[C@H](NC(=O)[C@@H](Cc2ccccc2)NS(=O)(=O)Cc2ccccc2)C(=O)N[C@@H](CCCNC(=N)N)C(=O)c2nccs2)cc1`, the figures for the half-maximal inhibitory concentration (IC50) at Prothrombin, against Coagulation factor VII and at Coagulation factor X were 50000 nM, 340 nM and 900 nM, respectively. For the same molecule, in test [1], the Ratio stood at 147.
Turning to `CC[C@@H](C)[C@H](NC(=O)[C@@H](Cc1ccccc1)NS(=O)(=O)Cc1ccccc1)C(=O)N[C@@H](CCCN=C(N)N)C(=O)c1nccs1`, the results for the half-maximal inhibitory concentration (IC50) against Prothrombin and on Coagulation factor X were 19300 nM and 380 nM, respectively. The Ratio in test [1] came out at 64.
